Screening data deposited in PubChem by Broad Institute.
T cruzi repl: T. cruzi replication inhibition | T. cruzi beta-gal in NIH3T3, luminescence, 90 h | inhibition, % (concentration not given with the values) | 300,000 compounds, 1.4% hits | AID 1885;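 active = mean inhibition across valid replicates above about 55%, limit read from the data; inconclusive = mean below that limit but half or more replicates reach it; inactive = mean below it, under half of replicates reach it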;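 also: signal also drops with host cell toxicity which is not excluded here; 0% = plate median of DMSO wells and 100% = zero luminescence signal; higher percent means less beta-gal luminescence so fewer parasites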
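Incubation – ≥90 h infection period, 3 h prior cell attachment · System – NIH/3T3 fibroblasts plus reporter T. cruzi · Doses – compound pinned at 50 nL/well, DMSO · Read-out basis – percent inhibition of parasite-derived β-gal signal · Signal – luminescent β-galactosidase signal after 60 min lysis · Also added – 5000 T. cruzi trypomastigotes/well · Medium – Low-serum DMEM with 2% FBS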
CSC inhib: blocks cancer stem cells; cancer stem cell-like cells viability, luminescence; inhibition, % at 7.5 µM; 300,000 compounds, 1.1% hits; AID 2717; in the data active = inhibition above about 75%; inconclusive = no clear call, values can overlap the other calls; tested in HMLE shEcad cells
PolyA inhibitor: yeast polyadenylation inhibition; activity score, % at 12 µM; S. cerevisiae SKY197-pL101 polyadenylation reporter, beta-gal luminescence; efflux-impaired pdr1/pdr3 knockout yeast; score 100 = 6 SD above DMSO; AID 1875; 300,000 compounds, 0.02% hits;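 active = lowest replicate activity score at least 50, where 100 means six control SD above control mean; inconclusive = lowest score under 50 but half or more replicates reach 50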;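 also: yeast exposed to compound for 9 h at 30 °C; higher score means more reporter readthrough which indicates perturbed polyadenylation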
HIF activator: HIF pathway transcriptional activation | U2OS HRE-luciferase reporter, luminescence; normalized: DMSO 0%, desferrioxamine 100% | 300,000 compounds, 0.32% hits | activation, % at 7.5 µM (by protocol);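 active = mean activation of at least 10% of the iron chelator positive control signal, with at least half of replicates also reaching 10%; inconclusive = mean and replicate majority disagree about reaching 10%; inactive = mean and most replicates under 10%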
Calb FLC: C. albicans growth modulation with fluconazole; C. albicans CaCi-2 + fluconazole, Alamar Blue growth, 48 h; growth inhibition, % (test concentration not listed); 300,000 compounds, 0.57% hits; AID 1979;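 active = growth inhibition above about 58% in most replicates, limit read from the data, passing the limit was not always enough; inconclusive = exactly half the replicates above a set limit; inactive = most replicates below a set limit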;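 also: all wells also contain fluconazole at 8 µg/ml as a sub-toxic cotreatment; 0% = median of DMSO wells and 100% = median of geldanamycin control wells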
Beta apoptosis: blocks beta cell apoptosis | INS-1E cytokine-induced death, ATP luminescence, 48 h; percent of positive-control rescue, neutral wells zero | protection from apoptosis, % (concentration not given with the values) | 300,000 compounds, 0.8% hits | AID 435005;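 active = Every replicate reaches about 75%, or at least half do and their mean reaches it too, limit read from the data; inconclusive = At least half of replicates reach the limit but their mean does not; inactive = Under half of replicates reach the limit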;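 also: 0% = cytokine-treated negative control wells and 100% = positive control rescue; higher means more ATP so stronger rescue from cytokine killing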
The depositor's hits bear a star; ? = inconclusive; nt = no result shown. The list is not random: actives were taken first. Their share in the collection is about 3.1%.

SMILES	T cruzi repl	CSC inhib	PolyA inhibitor	HIF activator	Calb FLC	Beta apoptosis
CN1CCN(C(=O)CCc2ccc(S(=O)(=O)NC3CCCCC3)cc2)CC1	59*	9	18	0	-17	-8
Cc1sc2cc3c(c(C(=O)c4ccccc4)[n+]2c1C)-c1cccc2cccc-3c12	74*	35	-51	11*	57	100*
Cc1ccsc1CNCC(O)c1ccccc1 (stereo not drawn)	-1	-4	33	-1	-3	1
COc1cc(/C=C2\SC(N)=NC2=O)ccc1O	-23	nt	3	1	14	nt
COc1cnc(-c2ccccn2)nc1Sc1ccccc1Cl	60*	4	-57	1	81*	86*
COc1ccc(C(=O)N/C(=C\c2cn(C)c3ccccc23)C(=O)NCCCn2ccnc2)cc1OC	-2	-24	4	0	10	0
COc1ccc(-c2sc3ccc(N4CCOCC4)cc3c2C#CC2(O)CCCCC2)cc1	nt	106*	nt	nt	nt	4
O=C(CN1CCC(NC(=O)Nc2ccccc2)CC1)Nc1ccccc1F	-2	-16	0	-4	3	0
COc1ccc([N+](=O)[O-])cc1NC(=O)Cc1ccc(C)cc1	-1	nt	-6	2	-2	nt
Cc1ccc(-c2nn(-c3ccccc3)cc2/C=N/NC(=O)c2ccc(Br)o2)cc1	23	29	-6	4	-4	136*
COc1ccc(NS(=O)(=O)c2ccc3ccccc3c2)c2ncccc12	57*	nt	-13	1	?	39
COc1ccc(-c2cc([C@H]3[C@H]4C=CC[C@@H](C)[C@@H]4C(=O)N3Cc3ccccc3)ccc2F)cc1	36	77*	-6	-1	8	1
CCCOc1ccc(C(=O)Nc2ccc3c(c2)OCCO3)cc1	-1	17	-7	0	-4	7
O=C(O)Cn1nnc(-c2ccc(OCc3ccccc3)cc2)n1	-20	-13	-3	1	3	-1
Cc1ccc(C(=O)N2CCN(c3ccccc3F)CC2)cc1NC1=NC2CS(=O)(=O)CC2S1 (stereo not drawn)	-14	-21	2	0	3	-2
ClCC1NCC(c2ccccc2Cl)c2c1[nH]c1ccccc21 (stereo not drawn)	14	20	22	-3	10	-5
CC(=O)NC(c1cccs1)c1cc(F)c2cccnc2c1O (stereo not drawn)	nt	51	nt	nt	nt	91*
CC[N+](C)(CC)CCC(c1ccccc1)C1CCCCC1 (stereo not drawn)	9	-5	-7	0	-27	105*
CC(=O)N(Cc1ccc(F)cc1)c1cccc(C)c1C	3	-12	-13	0	2	1
CCOC(=O)c1nnn(-c2ccc([N+](=O)[O-])cc2[N+](=O)[O-])c1C	96*	14	-8	-1	27	37
COc1ccc(C2/C=C\CN(Cc3ccc(N(C)C)cc3)CC(=O)N2Cc2ccc(F)cc2)cc1 (stereo not drawn)	-1	29	1	0	-1	-19
CCN(C(=O)c1cc2c(=O)[nH]c3ccc(C)cc3c2s1)c1ccccc1F	40	-11	0	0	0	-4
O=C(NCCCN1CCOCC1)c1onc(CSc2ccc(F)c(F)c2)c1C(=O)NCCCN1CCOCC1	3	-3	-8	0	-4	nt
CN(C)CCCNC(=O)c1cc(C(=O)c2ccccc2)c[nH]1	45	-12	14	0	9	2
O=C(CN1CCN(c2ccc(O)cc2)CC1)Nc1ccc(SC(F)F)cc1	-16	134*	-14	0	3	6
SMILES	T cruzi repl	CSC inhib	PolyA inhibitor	HIF activator	Calb FLC	Beta apoptosis
CCN(CC)CCN(C(=O)CCOc1ccccc1)c1nc2c(F)cc(F)cc2s1	56*	3	-5	3	21	-4
O=C(Nc1cc(Cl)cc(Cl)c1)N1CCCC1	0	20	-14	0	14	-4
Cc1cc(S(=O)(=O)ON2C(=O)c3ccccc3C2=O)ccc1F	-16	-3	14	37*	9	-5
N#Cc1c2ccc(OCC(=O)NCc3ccco3)cc2n2ccccc12	-1	12	5	0	6	0
COC(=O)C1=C(C(=O)OC)[C@@H]2N(C)c3ccc(OC)cc3[C@@]23C[C@@H](C(=O)OC)N(C(=O)COCc2ccccc2)C3=N1	0	-23	1	-1	0	nt
CCC(C)Sc1cccc(-c2nc3ccc(C)cn3c2NC2CCCCC2)c1 (stereo not drawn)	20	7	-7	-3	8	57
CC(C)c1noc2ncc(C(=O)c3cc(Cl)cc(Cl)c3O)cc12	-6	23	21	0	99*	8
CCC/C(=N/NC(=O)c1cccc(Cl)c1)c1ccccc1	-3	16	8	10*	16	nt
CCN1CCN(S(=O)(=O)c2ccc(OC)c(NC(=O)c3ccccc3)c2)CC1	-2	-3	-8	0	-4	-7
CN(CC1CCCN(CCc2cccc(C(F)(F)F)c2)C1)C(=O)c1ccco1 (stereo not drawn)	60*	8	-6	0	-1	-2
CCCCNC(=O)c1ccc(Cn2c(=S)[nH]c3c([nH]c4ccc(OC)cc43)c2=O)cc1	-3	140*	17	-5	-2	101*
CCC(C)Sc1cc(-c2nc3ccc(C)cn3c2NCc2ccccc2)ccc1OC (stereo not drawn)	36	-29	7	-1	20	nt
CC1CC(C)CN(S(=O)(=O)c2ccc(C(=O)NCCCn3ccnc3)cc2)C1 (stereo not drawn)	29	101*	-4	0	7	114*
Cc1c(C)c2cc(Cl)c(OCC(=O)NCCCn3ccnc3)cc2oc1=O	1	4	18	0	-23	0
CCOc1cc(S(=O)(=O)NCc2ccncc2)ccc1Cl	-65	-2	-1	0	32	111*
COc1ccc(CCNC(=O)N2c3ccccc3Sc3ccccc32)cc1	19	24	-17	-3	19	7
Oc1[nH]c2ccccc2c1N=Nc1nc2ccccc2s1	11	3	-18	-1	-11	-3
Cc1ccc(S(=O)(=O)N2CCCCC2)cc1NC(=O)Cn1ncc(Cl)c(Cl)c1=O	nt	90*	nt	nt	nt	-20
COc1cccc(N2CCN(C(=O)CCCCCn3c(=S)[nH]c4cc5c(cc4c3=O)OCO5)CC2)c1	19	15	-5	-2	8	23
O=C(NC(=S)NNC(=O)c1cc2ccccc2cc1O)c1ccco1	1	25	-2	1	83*	30
CCCCn1c(N)c(N(CC(C)C)C(=O)C2CCN(S(=O)(=O)c3ccc(C)cc3C)CC2)c(=O)[nH]c1=O	-1	1	10	0	-8	3
Cc1ccc(S(=O)(=O)N/N=C/c2ccc(OS(=O)(=O)c3ccc(C)c([N+](=O)[O-])c3)cc2)cc1	nt	-9	5	0	14	-6
